Shown are actives, neighbours in structure and some others; about 1.7% of the full set was active somewhere.
Hsp70 activator: transcriptional activators of Hsp70. HeLa Hsp70 promoter luciferase reporter, luminescence; scaled: vehicle 0, proteasome-inhibitor control 100%. activation, % at 10 µM. hit rate 0.04% among 200,000. AID 1203;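 active = activation above the mean across all tested compounds plus 3 SD, cutoff set per campaign, cut at about 5.5% in these data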;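 also: 100% = MG132 at 30 µM as the positive control and 0% = DMSO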
Dynein transport: blocks dynein driven cargo transport along microtubules. hit rate 0.47% among 220,000. 3617.4 mouse cells, GR-EGFP nuclear translocation imaging; test concentration mostly 20 µM; stimulated with dexamethasone, 1 µM; stronger effect = lower value. z-score, hits read low;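 active = plate z-score of nuclear minus cytoplasmic receptor signal below a set negative limit, without overly bright fluorescence or cell loss, cut at about -3.5 in these data, passing the limit was not always enough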;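 also: z-score of nuclear minus cytoplasmic ring GR-EGFP intensity difference per well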
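medium = tetracycline-free induction medium containing charcoal-stripped FBS | also added = 1.0 µM final dexamethasone stimulus | schedule = 48 h induction, 1 h compound, 30 min dex at 37 °C | technique = fixed, Hoechst-stained cells imaged at 10x for EGFP | measure = GR-EGFP nuclear translocation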
EP2 antag: inhibitors of human EP2 prostaglandin E2 receptor | P43116 | hit rate 0.52% among 260,000 | inhibition, % at 25 µM | C6 glioma cells expressing human EP2, cAMP TR-FRET; cells stimulated with saturating PGE2;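 active = percent inhibition above 40 after rounding to a whole number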;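 also: rat C6 glioma host cells with rolipram phosphodiesterase inhibitor present; the protocol text gives 20 µM as final concentration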
Target sequence (P43116 whole entry, looked up): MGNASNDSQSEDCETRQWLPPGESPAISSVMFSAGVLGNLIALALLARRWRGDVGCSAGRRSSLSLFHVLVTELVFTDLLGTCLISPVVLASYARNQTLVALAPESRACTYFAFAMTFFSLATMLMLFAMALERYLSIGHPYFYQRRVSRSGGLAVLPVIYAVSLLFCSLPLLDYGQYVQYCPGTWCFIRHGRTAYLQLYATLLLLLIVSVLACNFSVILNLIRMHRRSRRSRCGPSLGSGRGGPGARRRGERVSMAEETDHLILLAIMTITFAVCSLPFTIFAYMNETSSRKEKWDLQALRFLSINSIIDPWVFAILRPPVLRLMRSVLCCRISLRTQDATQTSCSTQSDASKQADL
EP2 modulator: modulates human prostaglandin E2 receptor EP2 signaling; AID 940; EP2-expressing cells, cAMP HTRF FRET, PGE2 co-stimulation; hit rate 0.83% among 260,000; induction, % at 25 µM;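 active = compounds whose cAMP rise, as percent of the full-agonist control response, exceeds 60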;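 also: rat C6 glioma line stably carrying human EP2 under a CMV promoter; the protocol text gives 20 µM as final concentration; 100% = response of wells given 1 µM PGE2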
An asterisk follows results filed as active; · = not tested or not shown; ! = repeats disagree.

SMILES	Hsp70 activator	Dynein transport	EP2 antag	EP2 modulator
O=C(/C=C/c1ccccc1)N(Cc1nc2ccccc2c(=O)[nH]1)Cc1cccs1	·	·	10	63*
CCCN(CCC)C(=O)NC1CC(=O)N(c2ccc(OC)cc2)C1 (configuration not stated)	0	-0.16	68*	-8
CC(C)CCN1CCN(Cc2ccc(Sc3nncn3C)o2)CC1CCO (configuration not stated)	1	0.43	13	-16
C[n+]1cc2c3c(ccc2c2ccc4cc5c(cc4c21)OCO5)OCO3	·	·	118*	-38
COc1ccc(CC(=O)N[C@@H](Cn2nnc3ccccc32)C(C)C)cc1OC	·	·	5	-16
O=C(O)c1ccc(/C=C2\SC(=S)N(Nc3ccccc3)C2=O)cc1	·	0.84	6	-22
O=[N+]([O-])c1c(Nc2ccccn2)cc(Cl)c2nonc12	·	3.3	56*	-88
O=S(=O)(O)c1cc(N=Nc2cccc3ccccc23)c(O)c2ncccc12	·	·	38	-3
COC(=O)CSc1nc2c(c(-c3ccc(O)cc3)c1C#N)CCCC2	0	-0.019	3	62*
CCCCN(CCCC)C(=O)C1(P(=O)(c2ccccc2)c2ccccc2)CCC1	·	-0.056	6	85*
COc1ccc2c(c1)N(CC[C@H]1CCCCN1C)c1ccccc1S2	·	·	41*	-55
NS(=O)(=O)C1=C(Cl)CC2=NC(CCC(=O)O)=NS(=O)(O)=C2C1	·	·	45*	11
O=C(NC1CCCC1)c1ccccc1-c1ccccc1	0	0.97	4	10
O=C1c2ccccc2C(=O)N1C1(C(=O)NC2(C(=O)O)CCCC2)CCCC1	·	·	42*	18
COc1ccc(N2CC(C(=O)Nc3ccccc3C)CC2=O)cc1 (configuration not stated)	·	·	4	-12
Cc1cccn2c(=O)c(C=NCc3ccco3)c(Nc3ccc(SC(F)F)cc3)nc12	0	-0.35	4	23
O=C1/C(=C/c2ccncc2)SC(=S)N1Nc1ccccc1	·	0.091	64*	-37
Nc1ccc(Sc2ccc([N+](=O)[O-])cc2)cc1	0	-0.45	7	-58
COc1ccc(C2=NN(C(=O)CCC(=O)O)C(c3ccc(N(C)C)cc3)C2)cc1OC (configuration not stated)	·	·	13	9
Nc1[nH]n2c(=O)c3c(nc2c1N=Nc1ccc(Cl)cc1)CCCC3	0	-0.52	11	64*
O=C(Cc1c(F)cccc1Cl)Nc1nncs1	·	·	7	-1
CCOC(=O)CSc1nc2c(C)c(C)ccc2cc1C	·	·	12	88*
c1ccc(N2CCN(Cc3cn4ccccc4n3)CC2)nc1	·	·	12	-37
CC(C)(C)OC(=O)N[C@@H](Cc1ccccc1)c1nnc(S(=O)(=O)Cc2ccccc2)o1	1	-4.3*	3	17
C=CCSc1nc2ccccc2n1C(=O)/C=C/c1ccc(OC)c(OC)c1	0	-5.1*	2	17
SMILES	Hsp70 activator	Dynein transport	EP2 antag	EP2 modulator
CN1C/C(=C\c2ccc(N3CCOCC3)cc2)C(=O)/C(=C/c2ccc(N3CCOCC3)cc2)C1	0	-3.4	12	-12
CC(C)n1c(=S)[nH]c2scc(-c3cccs3)c2c1=O	·	-0.42	71*	-19
Cc1occc1-c1nn(C2CCN(C(=O)CCc3ccccc3)CC2)c(=O)o1	·	·	7	-92
CCN(CC)c1nc(Oc2ccc(C(=O)OC)cc2)nc(N2CCOCC2)n1	0	-0.016	2	62*
Oc1c(Cl)cc(C(c2cc(Cl)c(O)c(Cl)c2)C(c2cc(Cl)c(O)c(Cl)c2)c2cc(Cl)c(O)c(Cl)c2)cc1Cl	·	·	49*	28
COc1ccc(CCNC(=O)Cn2nc(C)n3c(cc4sc(C)cc43)c2=O)cc1	·	·	·	6
CN1CCN(C2=C(Cl)C(=O)N(C3CCCCC3)C2=O)CC1	0	-0.56	5	25
Cc1ccc(-c2ccc(C3C(C#N)=C(N)Oc4n[nH]c(C)c43)o2)cc1 (configuration not stated)	0	0.99	14	-12
Cc1cc2cc3c(cc2n2c(=O)n(CC(=O)N4CCCCC4C)nc12)OCO3 (configuration not stated)	·	·	7	9
CCOc1ccc2[nH]c3c(c2c1)CN(C(=O)C1C=CCN1S(C)(=O)=O)CC3 (configuration not stated)	·	·	6	-50
Cc1ccc2c(c1)S/C(=C/c1ccc[n+](CCO)c1)N2C	0	-0.76	14	28
CC(C)C1Cc2c(C#N)c(N)sc(=S)c2CO1 (configuration not stated)	0	0.078	59*	-23
Cc1cc(=Nc2ccc3c(c2)c(N)cc(C)[n+]3C)nc(N)n1C	·	·	42*	20
CCC1CCCCN1c1nc(-c2ccncc2)nc2ccccc12 (configuration not stated)	0	-0.6	7	47
COc1ccc(C(=O)N/N=C2\C(=O)c3c(C)cc(C)cc3CC2(C)C)cc1	·	·	53*	-12
Cc1cc2c(cc1C)NC(c1ccccc1O)C1=C(CC(C)(C)CC1=O)N2 (configuration not stated)	·	·	12	-14
CCn1c(SC(C)C(=O)Nc2cccc3ccccc23)nnc1-c1cccnc1 (configuration not stated)	·	·	5	16
Cc1cc(CN2CCCCC2)c(O)c(CN2CCCCC2)c1	·	·	59*	31
COc1ccc(/C=C/C(=O)NCCN2CCOCC2)cc1OC	0	0.3	5	3
CCOC(=O)c1sc(N/N=C/c2ccccc2)nc1C	0	-0.41	16	62*
O=C1/C(=C\c2ccco2)CCC/C1=C\c1ccco1	0	-2.3	6	37
O=C(Cn1nnc2ccccc2c1=O)Nc1ccc(N2CCOCC2)cc1	·	·	9	-30
O=C(Cc1cccs1)Nc1cccc(-c2nc3cc4ccccc4cc3[nH]2)c1	0	1.4	117*	-78
COC(=O)CC[C@@H](C)[C@@H]1CC[C@@H]2[C@H]3CC[C@H]4C[C@@H](O)CC[C@]4(C)[C@@H]3CC[C@]21C	·	·	42*	30
CCC(=O)OCN1C(=O)C=CC1=O	·	·	82*	-33
SMILES	Hsp70 activator	Dynein transport	EP2 antag	EP2 modulator
COc1cccc(CC2(CO)CCCN(Cc3ccc(-c4ccco4)cc3)C2)c1 (configuration not stated)	0	-0.66	3	-36
Cc1[nH]ncc1C(=O)N1CCn2c(nc(-c3ccc(N(C)C)cc3)c2NC(C)(C)C)C1	·	·	5	-11
COc1ccc(N2CCN(Cc3nnnn3CCc3ccccc3)CC2)cc1	·	·	5	-38
NC(=O)c1nnn(Cc2cc(Cl)c(C(=O)c3ccc(Cl)cc3)c(Cl)c2)c1N	·	·	44*	-15
COc1ccc(NC(=O)c2oc3ccccc3c2C)cc1OC	·	·	12	-72
OC1(c2ccccc2F)CCN(Cc2ccccc2OCc2ccccn2)CC1	·	·	5	-25
C[C@H](CCC(=O)O)[C@H]1CC[C@H]2[C@@H]3CC[C@@H]4C[C@H](O)CC[C@]4(C)[C@H]3C[C@H](O)[C@]12C	·	·	12	·
CCOc1ccc(C(=O)Nc2ccc(N3CCN(C(=O)C(C)C)CC3)cc2)cc1	·	·	15	-1
